Bioassay records deposited in PubChem by Johns Hopkins Ion Channel Center.
Compounds with a hit are over-represented: about 3.8% of the library has one in this group of screens.
KCNQ1 inh: human KCNQ1 channel inhibition | CHO-K1 KCNQ1, FluxOR thallium flux fluorescence; stronger effect = higher value | B-score at 10 µM | 310,000 tested, 1.3% active | AID 2642;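 active means compounds whose thallium flux B-score, printed positive for inhibition, exceeds three library SD while starting fluorescence stays within three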;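 further: channel opened by potassium depolarization with thallium stimulus after 20 min compound exposure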
hERG protect: shields human hERG channel from block by proarrhythmic agents; Q12809; CHO-hERG, FluxOR thallium flux, dofetilide IC70 present; activation (rescue from dofetilide block), less the hit threshold, % at 10 µM; 310,000 tested, 0.51% active; AID 1511;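 active means activation above the mean of controls blocked by dofetilide plus 5 SD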;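 further: thallium influx through hERG after potassium depolarization seen as dye fluorescence rise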
KCNK3 inh: human KCNK3 channel inhibition, primary screen. B-score at 10 µM. CHO-KCNK3 thallium flux, FluxOR fluorescence; stronger effect = lower value. O14649. 340,000 tested, 0.84% active. AID 602410;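 active means B-score under library mean minus 4 SD, starting fluorescence ratio at most library mean plus 5 SD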;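 further: more negative B-score means stronger inhibition of thallium flux through KCNK3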
KCNQ1 pot: human KCNQ1 channel potentiation or activation; P51787; CHO-K1 KCNQ1, thallium flux FluxOR fluorescence; stronger effect = higher value; B-score at 10 µM; 310,000 tested, 0.35% active;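 active means fluorescence ratio B-score, a plate-corrected score, at least three library SD, with initial intensity B-score within 5 SD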
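Schedule – 37 °C overnight plating, 90-min dark dye load, 20-min compound pretreatment · System – stable KCNQ1 CHO-K1 line · Probe or stimulus – thallium- and potassium-containing depolarizing buffer · Measured by – kinetic FluxOR fluorescence, 10 s baseline plus 110 s post-stimulus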
KCNK9 block: inhibitors of human KCNK9 two-pore domain potassium channel; Q9NPC2; HEK293 KCNK9, FluxOR thallium flux fluorescence; stronger effect = lower value; B-score at 10 µM; 310,000 tested, 1.2% active; AID 488922;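 active means ratio B-score over 3 SD below the library mean, with starting fluorescence within 5 SD of its mean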;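 further: negative B-score means less thallium flux so channel inhibition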
Kir21 inh: blocks the mouse Kir2.1 inward-rectifier potassium channel; B-score at 10 µM; 310,000 tested, 0.85% active; AID 1672; P35561; HEK293-Kir2.1, FluxOR thallium flux fluorescence; stronger effect = lower value;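 active means fluorescence ratio B-score at or below minus 3 SD of library scores, with starting-brightness B-score within 2 SD, cut at about -4.2 in these data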;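 further: channel flux triggered by added potassium and thallium sulfate stimulus; B-score of peak minus minimum fluorescence over baseline after thallium stimulus; more negative B-score means stronger Kir2.1 block with less thallium influx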
Target sequence (P35561 whole entry, looked up): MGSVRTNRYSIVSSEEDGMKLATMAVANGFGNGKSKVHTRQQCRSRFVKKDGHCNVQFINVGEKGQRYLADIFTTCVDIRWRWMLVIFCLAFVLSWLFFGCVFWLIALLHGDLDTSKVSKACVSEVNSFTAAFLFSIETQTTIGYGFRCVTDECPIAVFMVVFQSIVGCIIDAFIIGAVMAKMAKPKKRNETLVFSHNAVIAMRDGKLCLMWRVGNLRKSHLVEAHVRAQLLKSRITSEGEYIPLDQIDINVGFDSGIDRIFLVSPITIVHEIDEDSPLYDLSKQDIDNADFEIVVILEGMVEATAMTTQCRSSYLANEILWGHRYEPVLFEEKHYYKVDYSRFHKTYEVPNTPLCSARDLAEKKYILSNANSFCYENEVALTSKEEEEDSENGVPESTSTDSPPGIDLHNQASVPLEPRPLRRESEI
KCNQ1 block val: reconfirmed blocker of the human KCNQ1 potassium channel; AID 588353; KCNQ1 cell line, FluxOR thallium flux fluorescence; 1,600 tested, 93% active; shares compounds with KCNQ1 inh; inhibition, % at 10 µM;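 active means primary screen active, with duplicate mean exceeding buffer control mean plus 3 SD of buffer wells, cut at about 28% in these data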
CHO KCNQ1 ctr: counter-screen for KCNQ1 inhibitors: effect in parental CHO cells; shares compounds with KCNQ1 inh; parental CHO-K1, FluxOR thallium flux fluorescence ratio; stronger effect = lower value; zero means no signal rise above baseline; fluorescence ratio (Tl flux) at 10 µM; 1,600 tested, 21% active; AID 588366;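 active means mean of duplicate thallium-flux fluorescence ratios in parental host cells more than 5 SD below the buffer control mean, cut at about 0.38 in these data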;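 further: ratio is peak minus minimum fluorescence divided by baseline fluorescence; actives read low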
KCNQ1 ephys val: confirmation of human KCNQ1 potassium channel inhibitors by electrophysiology; shares compounds with KCNQ1 inh; KCNQ1-CHO cells, automated patch clamp current; calls only at 10 µM; 490 tested, 20% active;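 active means KCNQ1 current drop exceeding 3 SD of negative control wells, seen in both duplicate runs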;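 further: steady state current during a 2 s step from -80 to +40 mV; negative values mean current inhibition and positive values mean potentiation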
KCNQ2 inh: selectivity of KCNQ1 inhibitors: inhibition of rat KCNQ2 channel; shares compounds with KCNQ1 inh; KCNQ2 cells, FluxOR thallium flux fluorescence; inhibition, % at 10 µM; 1,600 tested, 71% active; AID 651746;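 active means mean percent inhibition of the KCNQ2 thallium signal more than 5 SD above the buffer-only control wells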;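 further: KCNQ2 expressed in CHO cells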
KCNQ1-KCNE1 inh: selectivity of KCNQ1 inhibitors: inhibition of human KCNQ1/KCNE1 channel. shares compounds with KCNQ1 inh. KCNQ1/KCNE1 cells, FluxOR thallium flux fluorescence. inhibition, % at 10 µM. 1,600 tested, 77% active;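 active means mean percent inhibition of duplicate wells above the buffer-only control mean plus 3 SD of those controls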
Large screens that a line does not name were inactive (follow-up assays come after a bar, where shown).

CCOC(=O)c1cn[nH]c1NC(=S)Nc1ccc(Cl)cc1	KCNQ1 inh 13 | KCNQ1 block val 78 | CHO KCNQ1 ctr inactive | KCNQ2 inh 76% | KCNQ1-KCNE1 inh 54%
CC1CN(S(=O)(=O)c2cccc(C(=O)Nc3ccccc3N3CCCCC3)c2)CC(C)O1 (stereo unspecified)	KCNQ1 inh 7 | KCNQ1 block val 76 | CHO KCNQ1 ctr inactive | KCNQ2 inh 114% | KCNQ1-KCNE1 inh 88%
O=C(NC1(C(F)(F)F)C(=O)Nc2c1c(=O)[nH]c(=O)n2-c1ccc(F)cc1)c1cccnc1 (stereo unspecified)	none
O=C(COc1ccc(Cl)cc1)NCC(=O)N1CCC2(CC1)NCCc1[nH]cnc12	none
CC1(C)CC(=O)C2=C(C1)OC1=C(C(=O)CC(C)(C)C1)C2c1ccc(O)c([N+](=O)[O-])c1	none
C=C1CCN([C@@H](CC(C)C)C(=O)NCCCc2ccccc2)S(=O)(=O)c2ccccc21	none
CCOC(=O)C1CCN(C2=C(NS(=O)(=O)c3ccc(Cl)cc3)C(=O)c3ccccc3C2=O)CC1	KCNQ1 inh 6 | KCNQ1 block val 124 | CHO KCNQ1 ctr 0.32 | KCNQ2 inh 135% | KCNQ1-KCNE1 inh 182%
CCn1nnnc1NC(=O)c1cccc(OC)c1	none
O=C(O)CCNC(=O)c1ccc(Br)o1	none
Cc1nc(-c2ccc(S(=O)(=O)N3CCN(c4cccc(C)c4C)CC3)cc2)co1	KCNQ1 inh 6 | KCNQ1 block val 74 | CHO KCNQ1 ctr inactive | KCNQ2 inh 104% | KCNQ1-KCNE1 inh 112%
COc1ccc(OCC(=O)N2c3ccc(C)cc3C3CN(C)CCC32)cc1 (stereo unspecified)	none
CC(=O)Nc1ccc(C=NNc2ccc([N+](=O)[O-])cc2S(=O)(=O)Nc2ccccc2C(=O)O)cc1	none (no result: KCNQ1 inh, hERG protect, KCNQ1 pot, KCNK9 block, Kir21 inh)
CC(C)Cc1nnc(NC(=O)c2cc(-c3ccccc3)nc3ccccc23)s1	KCNQ1 inh 6 | KCNQ1 block val 121 | CHO KCNQ1 ctr inactive | KCNQ2 inh 80% | KCNQ1-KCNE1 inh 143%
COc1cc(C(CCN2CCCC2)c2c(OC)cc(OC)c3ccc(=O)oc23)cc(OC)c1OC (stereo unspecified)	none
C/C=C/c1ccc(OCCCCOc2ccccc2C(C)=O)c(OC)c1	none
COc1ccc(OC)c2[nH]c(=O)c(CCNC(=S)NC(C)(C)C)cc12	none
CC(=O)c1ccc(NC(=S)NC(C)CCc2ccccc2)cc1 (stereo unspecified)	KCNQ1 inh 7 | KCNQ1 block val 38 | CHO KCNQ1 ctr inactive | KCNQ2 inh inactive | KCNQ1-KCNE1 inh 41%
COc1ccc(CN=Cc2[nH]c3ccc(Br)c(Cl)c3c2O)cc1	KCNQ1 inh 7 | KCNQ1 block val 116 | CHO KCNQ1 ctr 0.37 | KCNQ2 inh 111% | KCNQ1-KCNE1 inh 92%
Cc1cc2ccccn2c1C(=O)c1ccc([N+](=O)[O-])cc1[N+](=O)[O-]	none
CC1CCCCN1CC(O)COCCC12CC3CC(CC(C3)C1)C2 (stereo unspecified)	KCNQ1 inh 8 | KCNQ1 block val 90 | CHO KCNQ1 ctr inactive | KCNQ1 ephys val active | KCNQ2 inh 71% | KCNQ1-KCNE1 inh 64%
O=S(=O)(Nc1ccc(-n2cccc2)cc1)c1ccc(Cl)c(Cl)c1	KCNQ1 inh 10 | KCNQ1 block val 106 | CHO KCNQ1 ctr inactive | KCNQ1 ephys val inactive | KCNQ2 inh 117% | KCNQ1-KCNE1 inh 162%
CC(C)(C)NC(=O)COC(=O)c1ccccc1Nc1ccc(SC(F)F)cc1	KCNQ1 inh 6 | KCNQ1 block val 119 | CHO KCNQ1 ctr 0.37 | KCNQ2 inh 109% | KCNQ1-KCNE1 inh 158%
